Experiments:
PC-3 = test: Growth inhibition of human PC3 cells; type: functional
NCI/ADR-RES = test: Growth inhibition of human NCI/ADR-RES cells; type: functional; settings: for CC50: read-out: LC50 (the source's name)
LOX IMVI = test: Growth inhibition of human LOXIMVI cells; type: functional
HCT-15 = test: Growth inhibition of human HCT15 cells; type: functional; settings: for CC50: read-out: LC50 (the source's name)
A498 = test: Growth inhibition of human A498 cells; type: functional; settings: for CC50: read-out: LC50 (the source's name)
HL-60(TB) = test: Growth inhibition of human HL-60(TB) cells; type: functional; settings: for CC50: read-out: LC50 (the source's name)
UO-31 = test: Growth inhibition of human UO31 cells; type: functional; settings: for CC50: read-out: LC50 (the source's name)
SF-268 = test: Growth inhibition of human SF268 cells; type: functional
SK-MEL-2 = test: Growth inhibition of human SK-MEL-2 cells; type: functional; settings: for CC50: read-out: LC50 (the source's name)
Amorphotheca resinae = test: Antimicrobial activity against Cladosporium resinae assessed per disk; type: functional
EKVX = test: Growth inhibition of human EKVX cells; type: functional; settings: for CC50: read-out: LC50 (the source's name)
U-251 = test: Growth inhibition of human U251 cells; type: functional; settings: for CC50: read-out: LC50 (the source's name)
[1] = Cytotoxicity against african green monkey BSC1 cells at 40 ug/disk; type: cell-based; settings: chlorocebus aethiops, bsc-1
Method in brief: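 BSC-1 cells (ATCC CCL 26), a line derived from African green monkey kidney, are the host cells of the combined antiviral/cytotoxicity assay. Cytotoxicity is scored on these cells within that assay.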

NCI-H23 = test: Growth inhibition of human NCI-H23 cells; type: functional
HCC 2998 = test: Growth inhibition of human HCC2998 cells; type: functional
SN12C = test: Growth inhibition of human SN12C cells; type: functional
SW-620 = test: Growth inhibition of human SW620 cells; type: functional
OVCAR-8 = test: Growth inhibition of human OVCAR8 cells; type: functional; settings: for CC50: read-out: LC50 (the source's name)
HT-29 = test: Growth inhibition of human HT-29 cells; type: functional
SR = test: Growth inhibition of human SR cells; type: functional; settings: for CC50: read-out: LC50 (the source's name)

SMILES: COc1cn2c(cc1=O)C(=O)c1ccnc(CC(C)C)c1-2 [PTEROCELLIN A]
- GI50 (PC-3): 2.9 µM
- LC50 (concentration killing 50% of cells) (PC-3): 45.1 µM
- TGI (PC-3): 8.4 µM
- GI50 (NCI/ADR-RES): 2.1 µM
- TGI (NCI/ADR-RES): 4.9 µM
- CC50 (NCI/ADR-RES): > 100 µM
- GI50 (LOX IMVI): 1.3 µM
- LC50 (LOX IMVI): > 100 µM
- TGI (LOX IMVI): 7.4 µM
- GI50 (HCT-15): 1.6 µM
- TGI (HCT-15): 4.2 µM
- CC50 (HCT-15): 17.3 µM
- GI50 (A498): 0.9 µM
- TGI (A498): 2.2 µM
- CC50 (A498): 5.1 µM
- GI50 (HL-60(TB)): 3 µM
- TGI (HL-60(TB)): > 100 µM
- CC50 (HL-60(TB)): > 100 µM
- GI50 (UO-31): 2.2 µM
- TGI (UO-31): 6.1 µM
- CC50 (UO-31): 22.2 µM
- GI50 (SF-268): 2.1 µM
- LC50 (concentration killing 50% of cells) (SF-268): 26.7 µM
- TGI (SF-268): 6.7 µM
- GI50 (SK-MEL-2): 1.9 µM
- TGI (SK-MEL-2): 3.4 µM
- CC50 (SK-MEL-2): 6.3 µM
- MIC (Amorphotheca resinae): >60 µg
- GI50 (EKVX): 2.1 µM
- TGI (EKVX): 5.8 µM
- CC50 (EKVX): 23.6 µM
- GI50 (U-251): 2.2 µM
- TGI (U-251): 7.5 µM
- CC50 (U-251): 42.5 µM
- Activity [1]: Toxic
- GI50 (NCI-H23): 0.3 µM
- LC50 (concentration causing 50% net cell kill) (NCI-H23): 6.1 µM
- TGI (NCI-H23): 1 µM
- GI50 (HCC 2998): 1.6 µM
- LC50 (concentration killing 50% of cells) (HCC 2998): 6 µM
- TGI (HCC 2998): 3.1 µM
- GI50 (SN12C): 1.7 µM
- LC50 (SN12C): 6.5 µM
- TGI (SN12C): 3.3 µM
- GI50 (SW-620): 1.5 µM
- LC50 (concentration killing 50% of cells) (SW-620): 6.2 µM
- TGI (SW-620): 3.1 µM
- GI50 (OVCAR-8): 2.2 µM
- TGI (OVCAR-8): 17.6 µM
- CC50 (OVCAR-8): > 100 µM
- GI50 (HT-29): 1.3 µM
- LC50 (HT-29): > 100 µM
- TGI (HT-29): 7.2 µM
- GI50 (SR): 2 µM
- TGI (SR): > 100 µM
- CC50 (SR): > 100 µM

SMILES: COc1cn2c(cc1=O)C(=O)c1ccnc(Cc3ccccc3)c1-2 [PTEROCELLIN B]
- GI50 (PC-3): 1.6 µM
- LC50 (concentration killing 50% of cells) (PC-3): 26.6 µM
- TGI (PC-3): 5.9 µM
- GI50 (NCI/ADR-RES): 1.4 µM
- TGI (NCI/ADR-RES): 3.9 µM
- CC50 (NCI/ADR-RES): 15.3 µM
- GI50 (LOX IMVI): 0.4 µM
- LC50 (LOX IMVI): 13.2 µM
- TGI (LOX IMVI): 2.4 µM
- GI50 (HCT-15): 0.5 µM
- TGI (HCT-15): 1.8 µM
- CC50 (HCT-15): 4.9 µM
- GI50 (A498): 1.9 µM
- TGI (A498): 4 µM
- CC50 (A498): 8.5 µM
- GI50 (HL-60(TB)): 1 µM
- TGI (HL-60(TB)): 5.1 µM
- CC50 (HL-60(TB)): 43.5 µM
- GI50 (UO-31): 1.3 µM
- TGI (UO-31): 2.8 µM
- CC50 (UO-31): 5.7 µM
- GI50 (SF-268): 1.7 µM
- LC50 (concentration killing 50% of cells) (SF-268): 21.5 µM
- TGI (SF-268): 5.5 µM
- GI50 (SK-MEL-2): 0.7 µM
- TGI (SK-MEL-2): 2.2 µM
- CC50 (SK-MEL-2): 5.3 µM
- MIC (Amorphotheca resinae): >60 µg
- GI50 (EKVX): 1.4 µM
- TGI (EKVX): 3.8 µM
- CC50 (EKVX): 10.7 µM
- GI50 (U-251): 1 µM
- TGI (U-251): 2.2 µM
- CC50 (U-251): 4.7 µM
- Activity [1]: Toxic
- GI50 (NCI-H23): 0.1 µM
- LC50 (concentration causing 50% net cell kill) (NCI-H23): 0.7 µM
- TGI (NCI-H23): 0.3 µM
- GI50 (HCC 2998): 0.4 µM
- LC50 (concentration killing 50% of cells) (HCC 2998): 3.2 µM
- TGI (HCC 2998): 1 µM
- GI50 (SN12C): 0.5 µM
- LC50 (SN12C): 5.5 µM
- TGI (SN12C): 1.8 µM
- GI50 (SW-620): 0.7 µM
- LC50 (concentration killing 50% of cells) (SW-620): 4.9 µM
- TGI (SW-620): 2 µM
- GI50 (OVCAR-8): 0.7 µM
- TGI (OVCAR-8): 7.6 µM
- CC50 (OVCAR-8): 84.8 µM
- GI50 (HT-29): 0.5 µM
- LC50 (HT-29): 27.3 µM
- TGI (HT-29): 3.2 µM
- GI50 (SR): 0.2 µM
- TGI (SR): 1.3 µM
- CC50 (SR): 3.7 µM

— ChEMBL document CHEMBL1146569, “The pterocellins, novel bioactive alkaloids from the marine bryozoan Pterocella vesiculosa” (J Nat Prod, 2003)
